Compounds with a hit are over-represented: about 1.5% of the library has one in this group of screens.
PPC-1+TRAIL kill = PPC-1 cancer cell killing with TRAIL present | PPC-1 cells + TRAIL, ATPLite viability luminescence | cell killing (% activity), % at 4 µM or 5 µM | 0.41% of 220,000 active;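 active = cell killing above 50% in the first pass at 4 µM, then a duplicate retest at 5 µM averaging 50% or more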;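 also: plate controls were cells with TRAIL plus DMSO for no effect and medium-only wells lacking cells for full effect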
TRAIL sens C8 = sensitizes caspase-8 expressing cells to TRAIL; NB7+C8 cells + TRAIL, ATPlite viability luminescence; inhibition (viability loss, TRAIL sensitization), % at 10 µM; 1% of 360,000 active;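 active = compounds causing at least 50% loss of cell viability in the single-dose screen, relative to plate controls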
FLuc inhib CS = inhibits firefly luciferase, flagging false hits in luciferase inhibition screens; P08659; ATPLite firefly luciferase biochemical luminescence, 10 min; inhibition, % at 10 µM; 1.5% of 200,000 active; AID 1006;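 active = inhibition above about 50% when tested at 10 µM, limit read from the data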
Target sequence (P08659 whole entry, looked up): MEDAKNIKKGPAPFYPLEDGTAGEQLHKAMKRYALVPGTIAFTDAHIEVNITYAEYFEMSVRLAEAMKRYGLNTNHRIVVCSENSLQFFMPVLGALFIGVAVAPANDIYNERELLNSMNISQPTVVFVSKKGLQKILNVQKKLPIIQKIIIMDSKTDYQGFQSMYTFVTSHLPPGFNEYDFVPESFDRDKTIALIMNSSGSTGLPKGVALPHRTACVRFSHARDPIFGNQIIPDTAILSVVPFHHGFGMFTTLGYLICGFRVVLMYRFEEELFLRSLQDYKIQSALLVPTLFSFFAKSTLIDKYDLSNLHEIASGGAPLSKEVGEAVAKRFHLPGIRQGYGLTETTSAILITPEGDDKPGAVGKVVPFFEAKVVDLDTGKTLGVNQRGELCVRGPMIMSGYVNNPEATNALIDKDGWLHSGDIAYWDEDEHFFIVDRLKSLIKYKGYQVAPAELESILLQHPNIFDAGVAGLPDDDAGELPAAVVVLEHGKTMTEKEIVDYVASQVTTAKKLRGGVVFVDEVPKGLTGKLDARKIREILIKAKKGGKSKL
FLuc act counter = affects firefly luciferase, flagging false hits in luciferase stimulation screens; 200,000 tested, under 10 active; ATPlite luciferase biochemical, luminescence, 10 min; 0 = ATP-free wells, 1 = DMSO control; P08659; AID 1027; activation factor at 10 µM;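 active = luciferase activation factor, scaled between plate controls, of at least 2 with compound at 10 µM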
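System: luciferase plus luciferin reagent, cell-free; medium: PBS as buffer for the ATP substrate; dosing: test compounds dosed from 2 mM stocks in 100% DMSO; timing: 10 min post-reagent at room temperature; measured by: luminescence measurement of luciferase light output; evaluation: luciferase activation, seen as luminescence increase over controls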
An asterisk follows results filed as active; . = not tested or not shown.

SMILES | PPC-1+TRAIL kill | TRAIL sens C8 | FLuc inhib CS | FLuc act counter
CCc1ccc(OCc2nc(-c3ccccn3)no2)c(Br)c1 | 20.5 | 54.7* | 54.6* | 0.5
COc1cc2c(cc1OC)CN(C(=O)COc1ccccc1[N+](=O)[O-])CC2 | . | -7.6 | . | .
O=C(N/N=C/c1cc([N+](=O)[O-])ccc1O)c1ccc2c(c1)OCCO2 | 35.5 | 52.0* | 69.7* | 0.3
Cc1ccc(OC(=O)Nc2ccccc2)cc1 | 22.1 | 21.1 | 51.0* | 0.5
O=C(/C=C/Nc1cccc(F)c1)c1ccco1 | 7.4 | 27.4 | 75.8* | 0.2
O=C(Nc1ccc(Cl)cc1)N1CCC(c2ccccc2)C1 (configuration not stated) | 27.4 | 33.2 | 63.6* | 0.4
Cc1cccc(NC(=O)c2nc[nH]c2C(=O)N[C@@H](CCCCNC(=O)OC(C)(C)C)C(=O)OC(C)(C)C)c1 | 10.1 | 51.0* | . | .
Cn1c(-c2ccccc2)cc2onc(-c3ccccc3)c2c1=O | . | 80.8* | . | .
Cc1ccc(C2=NNC(=Nc3ccc(F)cc3)SC2)cc1 | 12.3 | 14.8 | 4.6 | 1
COc1ccc(S(=O)(=O)N2CCOC23CCN(S(=O)(=O)c2cc(F)ccc2F)CC3)cc1 | . | -9.4 | . | .
CC(C)(C)OC(=O)NCc1ccc(NC(=O)c2nc[nH]c2C(=O)NCCNC(=O)c2[nH]cnc2C(=O)Nc2ccc(CNC(=O)OC(C)(C)C)cc2)cc1 | . | 88.2* | . | .
CCCC(C)NC(=O)C1c2ccccc2Oc2ccccc21 (configuration not stated) | . | -5.4 | . | .
CC(C)CC(=O)Nc1nc2c(c(=O)[nH]1)CCCC2 | 19.1 | 61.5* | -4.8 | 1
CN(Cc1ccccc1)c1nc(-c2ccc([N+](=O)[O-])cc2)nc2ccccc12 | 15.4 | 18.7 | 1.6 | 1
CCCCCCCc1ccc(-c2ccc(O)cc2)nc1 | -1.0 | 24.4 | 22.8 | 0.8
CCN(CC)c1ccc(C(=O)NNC(=O)CCNC(=O)c2ccccc2)cc1 | . | 10.8 | . | .
C=CCOc1ccc(/C=C/C(=O)OCc2csc(CC(=O)Nc3ccccc3C)n2)cc1 | . | 7.9 | . | .
Cc1ccc(C)c(/C=C2\N=C(c3ccccc3F)OC2=O)c1 | . | -17.6 | . | .
CCCNC(=O)c1oc2ccc3c(c2c1C)C=CC(C)(C)O3 | . | 2.6 | . | .
O=C(CN1C(=O)c2ccccc2S1(=O)=O)c1ccccc1F | . | 46.3* | . | .
CCCc1cc(C(=O)N/N=C/c2ccc(CC)s2)c2ccccc2n1 | 11.8 | 51.3* | -1.3 | 1
C[C@@H]1CN([C@H](C)CO)C(=O)c2cc(NC(=O)c3ccncc3)ccc2O[C@@H]1CN(C)C(=O)Nc1ccccc1 | . | -10.6 | . | .
COC(=O)C[C@@H]1CC[C@@H](NC(=O)C2CCC2)[C@@H](CO)O1 | . | -6.0 | . | .
c1ccc(COc2ccc(Oc3nc(N4CCCCC4)nc(N4CCOCC4)n3)nn2)cc1 | -5.5 | -14.5 | -4.0 | 1
CC(=O)N(C)c1ccc(N=Nc2ccc3ncccc3c2)cc1 | . | 61.9* | . | .
SMILES | PPC-1+TRAIL kill | TRAIL sens C8 | FLuc inhib CS | FLuc act counter
O=C1CCCN1CCCNS(=O)(=O)c1ccc(F)c(F)c1 | . | -9.4 | . | .
Cc1cc(-c2ccc(C)c(S(=O)(=O)N3CCN(c4ccccn4)CC3)c2)on1 | . | 12.4 | . | .
CCc1ccc(C2=NNC(=Nc3cccc(S(=O)(=O)N(C)C)c3)SC2)cc1 | 2.2 | 70.9* | -1.6 | 1
Cc1cccc(/C=N\NC(=O)c2ccc(Cl)cc2)c1O | 33.8 | 55.0* | 22.6 | 0.8
CC(=O)Nc1ccc(N/C=C/C(=O)c2ccco2)cc1 | 12.7 | 4.5 | 36.8 | 0.6
CC1=CC(=C2C(=O)c3ccccc3C2=O)C=C(C)N1C | 11.0 | 13.7 | 17.5 | 0.8
O=C(c1cccc(C(=O)N(c2ccccn2)C2CCCCC2)c1)N(c1ccccn1)C1CCCCC1 | 16.5 | 3.5 | 0.8 | 1
O=C(NCCc1ccc(Cl)cc1Cl)c1cncc(Br)c1 | . | 13.5 | . | .
CCCc1cc(=O)n2c([nH]c3ccccc32)c1C#N | 22.2 | 4.9 | 65.7* | 0.3
O=C(CN1C(=O)c2ccccc2S1(=O)=O)c1ccc(Cl)cc1Cl | . | 67.3* | . | .
CC(C)(C)c1ccc(CC(=O)N2CCC2(C)C(=O)N2CCCCC2)cc1 (configuration not stated) | . | 13.1 | . | .
Cc1cc(=O)[nH]c2nnc(-c3ccc(Br)cc3)n12 | . | 73.1* | . | .
CC(NS(=O)(=O)c1ccc(Cl)cc1)C(=O)N1CCOCC1 (configuration not stated) | . | -2.6 | . | .
COc1cccc(NC(=O)CN(C)C(=O)C2CC(=O)N(CCc3ccc(OC)c(OC)c3)C2)c1 (configuration not stated) | . | 2.9 | . | .

Screening data as filed in PubChem BioAssay.
